{"data": "Measured values gathered from unrelated publications", "note": "Lines come from different studies, so protocols differ. pEC50, pIC50: −log10 of the molar value."}
{"Compound": "CCOC(=O)C1=C(CN2CCN(Cc3cccc(B4OC(C)(C)C(C)(C)O4)c3)CC2)NC(c2nccs2)=NC1c1ccc(F)cc1Br (stereo not drawn)", "organism": "Hepatitis B virus", "test": "viral replication, inhibitor, qPCR", "test system": "HepDES19", "setting": "72 h", "measurement": "pEC50", "value": 5.89}
{"Compound": "Cc1ccc(N=Nc2c(N)nn3c(-c4ccc(C)cc4)cc(-c4ccc(OCc5ccccc5)cc4)nc23)cc1", "organism": "Saccharomyces cerevisiae", "test": "microbial growth, broth dilution", "test system": "ATCC9763", "measurement": "MIC", "value": "62.5 µg/mL"}
{"Compound": "CNC(=S)NN=Cc1ccc(OC)c(OC)c1", "organism": "Leishmania tropica", "test": "parasite growth", "test system": "J774.A1", "setting": "72 h, intracellular, amastigote", "measurement": "pIC50", "value": 3.34}
{"Compound": "CCOC(=O)C1=C(CN2CCC(C(=O)Nc3ccccc3B3OC(C)(C)C(C)(C)O3)C2)NC(c2nccs2)=NC1c1ccc(F)cc1Br (stereo not drawn)", "organism": "Hepatitis B virus", "test": "viral replication, inhibitor, qPCR", "test system": "HepDES19", "setting": "72 h", "measurement": "pEC50", "value": 5.50}
{"Compound": "O=[N+]([O-])C1=Cc2ccccc2OC1c1cccc(OCc2ccc(Cl)cc2)c1 (stereo not drawn)", "organism": "Leishmania tropica", "test": "parasite growth", "test system": "THP-1", "setting": "72 h, intracellular, amastigote", "measurement": "IC50", "value": "149 µg/mL"}
{"Compound": "CCOC(=O)C1=C(CN2CCC[C@H]2C(=O)Nc2ccc(B(O)O)cc2)NC(c2nccs2)=N[C@@H]1c1ccc(F)cc1Br", "organism": "Hepatitis B virus", "test": "viral replication, inhibitor, qPCR", "test system": "HepDES19", "setting": "72 h", "measurement": "pEC50", "value": 4.48}
{"Compound": "Cc1ccc(-c2cc(-c3ccc(OCc4ccccc4)cc3)nc3c(N=Nc4ccc(F)cc4)c(N)nn23)cc1", "organism": "Saccharomyces cerevisiae", "test": "microbial growth, broth dilution", "test system": "ATCC9763", "measurement": "MIC", "value": "62.5 µg/mL"}
{"Compound": "CNC(=S)NN=Cc1ccc(C)cc1", "organism": "Leishmania tropica", "test": "parasite growth", "test system": "J774.A1", "setting": "72 h, intracellular, amastigote", "measurement": "pIC50", "value": 3.35}
{"Compound": "COc1ccc(N=Nc2c(N)nn3c(-c4ccco4)cc(-c4ccc(OCc5ccccc5)cc4)nc23)cc1", "organism": "Saccharomyces cerevisiae", "test": "microbial growth, broth dilution", "test system": "ATCC9763", "measurement": "MIC", "value": "62.5 µg/mL"}
{"Compound": "Cc1ccc(COc2cccc(C3Oc4ccccc4C=C3[N+](=O)[O-])c2)cc1 (stereo not drawn)", "organism": "Leishmania tropica", "test": "parasite growth", "test system": "THP-1", "setting": "72 h, intracellular, amastigote", "measurement": "IC50", "value": "162 µg/mL"}
{"Compound": "CNC(=S)NN=Cc1ccc(Br)cc1", "organism": "Leishmania tropica", "test": "parasite growth, MTT", "setting": "72 h, promastigote", "measurement": "pIC50", "value": 4.03}
{"Compound": "CCOC(=O)C1=C(CN2CCCC2C(=O)Nc2cccc(B(O)O)c2)NC(c2nccs2)=NC1c1ccc(F)cc1Br (stereo not drawn)", "organism": "Hepatitis B virus", "test": "viral replication, inhibitor, qPCR", "test system": "HepDES19", "setting": "72 h", "measurement": "pEC50", "value": 6.33}
{"Compound": "O=[N+]([O-])C1=Cc2ccccc2OC1c1ccc(F)cc1 (stereo not drawn)", "organism": "Leishmania tropica", "test": "parasite growth", "test system": "THP-1", "setting": "72 h, intracellular, amastigote", "measurement": "IC50", "value": "147 µg/mL"}
{"Compound": "CCOC(=O)C1=C(CN2CCN(Cc3ccccc3B(O)O)CC2)NC(c2nccs2)=NC1c1ccc(F)cc1Br (stereo not drawn)", "organism": "Hepatitis B virus", "test": "viral replication, inhibitor, qPCR", "test system": "HepDES19", "setting": "72 h", "measurement": "pEC50", "value": 5.83}
{"Compound": "Nc1nn2c(-c3ccco3)cc(-c3ccc(OCc4ccccc4)cc3)nc2c1N=Nc1ccc(F)cc1", "organism": "Saccharomyces cerevisiae", "test": "microbial killing, broth dilution", "test system": "ATCC9763", "measurement": "MFC", "value": "62.5 µg/mL"}
{"Compound": "O=[N+]([O-])C1=Cc2ccccc2OC1c1ccc(OCc2ccc(F)cc2)cc1 (stereo not drawn)", "organism": "Leishmania tropica", "test": "parasite growth", "test system": "THP-1", "setting": "72 h, intracellular, amastigote", "measurement": "IC50", "value": "181 µg/mL"}
{"Compound": "COc1ccc(N=Nc2c(N)nn3c(-c4ccc(C)cc4)cc(-c4ccc(OCc5ccccc5)cc4)nc23)cc1", "organism": "Saccharomyces cerevisiae", "test": "microbial growth, broth dilution", "test system": "ATCC9763", "measurement": "MIC", "value": "31.3 µg/mL"}
{"Compound": "O=[N+]([O-])C1=Cc2ccccc2OC1c1ccccc1Br (stereo not drawn)", "organism": "Leishmania tropica", "test": "parasite growth", "test system": "THP-1", "setting": "72 h, intracellular, amastigote", "measurement": "IC50", "value": "154 µg/mL"}
{"Compound": "OC(Cn1cncn1)(Cn1cncn1)c1ccc(F)cc1F", "organism": "Saccharomyces cerevisiae", "test": "microbial growth, broth dilution", "test system": "BY4742", "setting": "48 h", "measurement": "MIC", "value": "8 µg/mL"}
{"Compound": "COc1ccc(C2Oc3ccccc3C=C2[N+](=O)[O-])cc1 (stereo not drawn)", "organism": "Leishmania tropica", "test": "parasite growth", "test system": "THP-1", "setting": "72 h, intracellular, amastigote", "measurement": "IC50", "value": "150 µg/mL"}
{"Compound": "COc1ccc(C=NNC(=S)Nc2cccnc2)cc1", "organism": "Leishmania tropica", "test": "parasite growth, MTT", "setting": "72 h, promastigote", "measurement": "pIC50", "value": 3.19}
{"Compound": "O=[N+]([O-])C1=Cc2ccccc2OC1c1cccc(Cl)c1 (stereo not drawn)", "organism": "Leishmania tropica", "test": "parasite growth", "test system": "THP-1", "setting": "72 h, intracellular, amastigote", "measurement": "IC50", "value": "151 µg/mL"}
{"Compound": "C[C@@H]1[C@H](O)[C@@H](C)/C=C/C=C/C=C/C=C/C=C/C=C/C=C/[C@H](O[C@@H]2O[C@H](C)[C@@H](O)[C@H](N)[C@@H]2O)C[C@@H]2O[C@](O)(C[C@@H](O)C[C@@H](O)[C@H](O)CC[C@@H](O)C[C@@H](O)CC(=O)O[C@H]1C)C[C@H](O)[C@H]2C(=O)O", "organism": "Saccharomyces cerevisiae", "test": "microbial growth, broth dilution", "test system": "BY4742", "setting": "48 h", "measurement": "MIC", "value": "0.25 µg/mL"}
{"Compound": "Cc1ccc(N=Nc2c(N)nn3c(-c4ccc(Cl)cc4Cl)cc(-c4ccc(OCc5ccccc5)cc4)nc23)cc1", "organism": "Saccharomyces cerevisiae", "test": "microbial growth, broth dilution", "test system": "ATCC9763", "measurement": "MIC", "value": "31.3 µg/mL"}
{"Compound": "CCOC(=O)C1=C(CN2CCCC2C(=O)Nc2cccc(B3OC(C)(C)C(C)(C)O3)c2)NC(c2nccs2)=NC1c1ccc(F)cc1Br (stereo not drawn)", "organism": "Hepatitis B virus", "test": "viral replication, inhibitor, qPCR", "test system": "HepDES19", "setting": "72 h", "measurement": "pEC50", "value": 6.43}
{"Compound": "COc1ccc(C=NNC(=S)Nc2cccnc2)cc1OC", "organism": "Leishmania tropica", "test": "parasite growth, MTT", "setting": "72 h, promastigote", "measurement": "pIC50", "value": "< 3.00"}
{"Compound": "CCOC(=O)C1=C(CN2CCCC2C(=O)Nc2ccc(B3OC(C)(C)C(C)(C)O3)cc2)NC(c2nccs2)=NC1c1ccc(F)cc1Br (stereo not drawn)", "organism": "Hepatitis B virus", "test": "viral replication, inhibitor, qPCR", "test system": "HepDES19", "setting": "72 h", "measurement": "pEC50", "value": 6.43}
{"Compound": "S=C(NN=Cc1ccc(Br)cc1)Nc1cccnc1", "organism": "Leishmania tropica", "test": "parasite growth, MTT", "setting": "72 h, promastigote", "measurement": "pIC50", "value": 3.26}
{"Compound": "O=[N+]([O-])C1=Cc2ccccc2OC1c1ccc(OCc2ccc(Cl)cc2)cc1 (stereo not drawn)", "organism": "Leishmania tropica", "test": "parasite growth", "test system": "THP-1", "setting": "72 h, intracellular, amastigote", "measurement": "IC50", "value": "142 µg/mL"}
{"Compound": "Fc1ccc(C=NNC(=S)Nc2cccnc2)cc1", "organism": "Leishmania tropica", "test": "parasite growth", "test system": "J774.A1", "setting": "72 h, intracellular, amastigote", "measurement": "pIC50", "value": 3.70}
{"Compound": "CC(=O)N1CCN(c2ccc(OCC3COC(Cn4ccnc4)(c4ccc(Cl)cc4Cl)O3)cc2)CC1 (stereo not drawn)", "organism": "Saccharomyces cerevisiae", "test": "microbial growth, broth dilution", "test system": "ATCC9763", "measurement": "MIC", "value": "1.95 µg/mL"}
{"Compound": "C[C@@H]1[C@H](O)[C@@H](C)/C=C/C=C/C=C/C=C/C=C/C=C/C=C/[C@H](O[C@@H]2O[C@H](C)[C@@H](O)[C@H](N)[C@@H]2O)C[C@@H]2O[C@](O)(C[C@@H](O)C[C@@H](O)[C@H](O)CC[C@@H](O)C[C@@H](O)CC(=O)O[C@H]1C)C[C@H](O)[C@H]2C(=O)O", "organism": "Leishmania tropica", "test": "parasite growth", "test system": "J774.A1", "setting": "72 h, intracellular, amastigote", "measurement": "pIC50", "value": 4.55}
{"Compound": "COc1ccc(N=Nc2c(N)nn3c(-c4ccc(Cl)cc4Cl)cc(-c4ccc(OCc5ccccc5)cc4)nc23)cc1", "organism": "Saccharomyces cerevisiae", "test": "microbial growth, broth dilution", "test system": "ATCC9763", "measurement": "MIC", "value": "125 µg/mL"}
